MPTP block – blocks calcium-induced mitochondrial swelling; AID 602449; hit rate 1.4% among 360,000; inhibition, % at 10 µM; isolated mouse mitochondria, Ca2+ swelling absorbance, 30 min;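 active = inhibition of 50% or more, scaled per plate between neutral and stimulator controls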;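 also: 0% = DMSO wells given calcium and 100% = 1 mM EGTA wells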
UPR CHOP act – apoptotic UPR (CHOP) activation; hit rate 0.34% among 330,000; activation, % at 10 µM; CHO-CHOP luciferase reporter, luminescence; percent of tunicamycin response over DMSO baseline;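 active = at 10 µM dose, activation of 40% or more, normalized to positive control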;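 also: 100% = tunicamycin at 10 µg/mL and 0% = DMSO alone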
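Evaluation: % reporter activation, DMSO baseline versus tunicamycin full activation; System: CHO-CHOP luciferase reporter cell line; Input: 500 cells/well; Incubation: 6 h compound treatment, 37 °C; Measured by: Steady-Glo luciferase luminescence; Dosing: one dose, 10 µM in 0.5% DMSO; Buffer or medium: F12 medium, 10% FBS; Benchmarks: positive tunicamycin 10 µg/mL, negative DMSO alone.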
NR3A LBD binder – modulators (binders) of human NR3A ligand-binding domain. NR3A LBD differential scanning fluorimetry, Tm shift; 0% = protein alone, 100% = glycine-bound protein. Tm shift relative to glycine control, % at 25 µM. hit rate 2.5% among 340,000;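 active = melting temperature shift of at least 10% of the positive control shift, at one fixed dose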
aDG glyco up – alpha-DG glycosylation activation; activation, % at 10 µM; Pro5-aDG cells, alpha-DG glycosylation AlphaScreen (IIH6); 0% Pro5, 100% B10-LARGE cell signal; hit rate 0.22% among 360,000;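 active = activation of at least 8% versus controls, or a plate z-score of at least 8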;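 also: Pro5 are CHO cells carrying HIG-tagged alpha-DG that lacks glycosylation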
XBP1 UPR activ – adaptive UPR (XBP1) activation | AID 463104 | CHO-XBP1 luciferase reporter, IRE1-XBP1 UPR activation, luminescence; percent of tunicamycin response, DMSO as zero | hit rate 0.33% among 330,000 | activation, % at 20 µM;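 active = versus positive control, 20 µM dose yields 30% or more activation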;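 also: 100% = tunicamycin at 10 µg/mL and 0% = DMSO only wells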
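Signal: luciferase luminescence; Assay system: CHO-XBP1 luciferase reporter cells; Amount: one thousand reporter cells per well; Dosing: 20 µM single concentration, DMSO 1%; Benchmarks: high control tunicamycin 10 µg/mL final, low control DMSO vehicle only; Schedule: 6 h compound exposure at 37 °C, 5% CO2; Evaluation: percent activation relative to tunicamycin reference.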
CHOP inh – blocks CHOP induction under ER stress; CHO-K1 CHOP-promoter luciferase, tunicamycin-induced, 15-18 h; inhibition, % at 10 µM; hit rate 3.8% among 220,000; AID 2732;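 active = compounds that reduced the stress-induced luciferase reporter signal by more than about 70% of percent inhibition, limit read from the data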;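 also: 0% = tunicamycin plus vehicle and 100% = wells without tunicamycin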
Numbers without * were called inactive; / = not tested or not shown. Most compounds without a hit are left out; they make up all but 5.6% or so of the library.

SMILES	MPTP block	UPR CHOP act	NR3A LBD binder	aDG glyco up	XBP1 UPR activ	CHOP inh
Cc1cc(N/N=C/c2cccc(Cl)c2)nc(NCc2ccccc2)n1	20	1	15*	1	-3	50
CC(C)c1ccc(N(CC(=O)NCc2cccnc2)S(=O)(=O)c2ccccc2)cc1	2	0	1	0	-5	/
C#CCOCCOCCOCCNc1nc(N2CCN(C(=O)CCCCCCCCCCNC(=O)[C@H]([C@@H](C)CC)n3cc(CCCCN=C(N)N)nn3)CC2)nc(N2CCN(C(=O)CCCCCCCCCCNC(=O)[C@H](CCCCN)n3cc(C[C@@H](C)CC)nn3)CC2)n1	/	17	/	/	39*	/
CCC(C)Sc1ccc(-c2nc3ccc(C)cn3c2NCc2ccccc2)cc1OC (centres undefined)	13	14	-11	3	-6	/
COc1ccc(/C=C2\SC(=Nc3ccccc3OC)NC2=O)cc1	1	2	-1	0	-5	/
CCCSc1nsc(NC(=O)C(c2ccccc2)c2ccccc2)n1	12	-1	18*	1	0	93*
CCCc1ncc(C(O)c2cccc3ccccc23)n1C (centres undefined)	-3	0	12*	0	-1	29
Nc1[nH]n(-c2ccccc2)c(=O)c1N=Nc1ccc2c(c1)OCO2	3	3	11*	0	-2	-13
COc1cc2c(cc1NC(=S)Nc1cccc(C)c1)oc1ccccc12	1	-1	26*	0	11	35
O=c1oc(Cl)c(Cl)c2ccccc12	1	88*	1	0	-5	-21
CCc1nnc(NS(=O)(=O)c2ccc(N=Cc3c(C)[nH]n(-c4ccc(Cl)cc4)c3=O)cc2)s1	7	3	13*	0	-3	-8
CSc1ccccc1-n1nnnc1SCC(=O)Nc1ccccc1C	-1	0	14*	0	-1	19
COc1cc(OC)cc(C(=O)Oc2ccc(/C=N/Nc3nc4ccccc4s3)cc2OC)c1	1	3	18*	0	3	1
O=C1CSC(=Nc2cc(Cl)ccc2Cl)N1	-2	-2	11*	0	-4	14
NC(=S)N/N=C/c1c(O)ccc2ccccc12	7	-1	3	1	-5	22
CN(C)CCCN(C(=O)c1ccc(S(=O)(=O)N2CCc3ccccc32)cc1)c1nc2ccc(Cl)cc2s1	1	1	-12	0	9	/
COc1ccc(NC(=O)CN(C)C(=O)c2cccc(S(=O)(=O)N3CCN(c4ccc(F)cc4)CC3)c2)cc1	2	/	-2	1	/	/
COc1cccc(-c2nc(NCc3ccccc3)c3ccccc3n2)c1O	4	2	7	0	2	/
Cc1ccc(/C=N/Nc2cccc(C(=O)O)c2)s1	-1	-7	0	0	-10	80*
COc1cc(/C=C/C(=O)OCC(=O)Nc2ccccc2Sc2ccc(Cl)cc2)ccc1O	3	0	15*	0	4	58
Cc1ccc(NC(=O)CCNS(=O)(=O)c2ccc(Br)s2)cc1	4	-3	-3	0	-4	/
CC(C)CC1NC(=O)c2cc(Cl)ccc2-n2c1nc1ccc(F)cc1c2=O (centres undefined)	/	-1	/	/	-2	/
O=C1N=c2ccccc2=C1c1c(O)n(-c2cccc(F)c2)[nH]c1=O	21	/	8	0	/	73*
COCCn1c(C)cc(/C=C(\C#N)C(=O)OCC(=O)Nc2ccc(S(N)(=O)=O)cc2)c1C	-1	3	-1	0	7	/
COc1ccc(/C=N\NC(=O)c2ccc([N+](=O)[O-])cc2)cc1COc1c(F)c(F)cc(F)c1F	1	0	5	0	0	/
SMILES	MPTP block	UPR CHOP act	NR3A LBD binder	aDG glyco up	XBP1 UPR activ	CHOP inh
S=C(NCCN1CCOCC1)Nc1ccc(-c2nc3ccccc3[nH]2)cc1	-2	5	15*	1	1	14
Cc1ccc(C(=O)Nc2cc(Cl)ccc2N2CCCCC2)s1	7	-2	22*	0	2	21
O=C(Nc1nc(-c2cc3ccccc3oc2=O)cs1)c1ccc(Br)o1	2	-1	29*	0	-1	46
O=C(c1ccc(Br)o1)N1CCN(c2ccc3nnc(-c4ccccc4)n3n2)CC1	-2	-2	2	0	0	-11
O=C(NCc1ccco1)c1cccs1	1	-1	-2	0	-4	76*
O=C(N/N=C/c1cc(Cl)ccc1O)C(=O)Nc1ccccc1OC(F)(F)C(F)F	16	/	4	1	/	78*
O=C(COC(=O)CCC1CCCC1)Nc1ccc(F)cc1	-1	1	1	0	-2	/
Cc1ccc(NC(=O)CN2CCN(Cc3ccccc3)CC2)cc1F	2	-1	0	0	-1	/
CC1(C(=O)NS(=O)(=O)C2CC2)CCCN(C(=O)c2ccco2)C1 (centres undefined)	1	/	/	0	/	/
Cc1ccccc1OCCCN1C(=O)C(=O)c2cccc(C)c21	1	0	0	0	-1	107*
Nc1nc2ccccc2n1CCOc1ccc(Cl)cc1	2	0	2	0	-2	/
C=CCN1C(=O)/C(=C/c2ccc(O)cc2)S/C1=N/c1nccs1	11	0	20*	0	4	16
CN(C)S(=O)(=O)c1cccc(NC(=O)CNc2cccc(S(=O)(=O)N3CCCCC3)c2)c1	6	/	/	0	/	/
CC(C)(C)OC(=O)C[C@H]1C/C=C\C[C@@H](CC(=O)NCCO)C(=O)N[C@H](Cc2ccccc2)COC1=O	-2	-1	3	0	-2	/
Cc1noc(C)c1S(=O)(=O)N(C)C[C@H]1Oc2ccc(NC(=O)NC(C)C)cc2C(=O)N([C@H](C)CO)C[C@@H]1C	0	2	1	0	-1	/
COc1ccccc1-c1c(-c2ccc(OCC(=O)NN)cc2O)n[nH]c1C(F)(F)F	0	0	-2	0	-2	-2
Cc1ccc2nc3c(cc2c1)CN(Cc1ccco1)C(=NCC1CCCO1)S3 (centres undefined)	-3	0	4	0	-1	-56
C#CCOCCOCCOCCNc1nc(N2CCN(C(=O)CCCCCCCCCCNC(=O)[C@H](CCCCN)n3cc(CCCC(=O)O)nn3)CC2)nc(N2CCN(C(=O)CCCCCCCCCCNC(=O)[C@H](CCCN=C(N)N)n3cc(C[C@@H](C)CC)nn3)CC2)n1	-14	0	23*	0	-1	/
CC1Oc2ccc(C#N)cc2N(Cc2ccccc2OC(F)(F)F)C1=O (centres undefined)	0	/	/	0	/	/
O=C1/C(=N\S(=O)(=O)c2cccs2)C([n+]2cccc(Cc3ccccc3)c2)=C([O-])c2ccccc21	2	19	1	3.6*	-5	65
Cc1ccc(C)c(N2CCN(S(=O)(=O)c3ccc4c(c3)NC(=O)CO4)CC2)c1	1	1	11*	0	-4	/
CC1=CC(C)(C)N(C(=O)CN2C(=O)c3ccccc3C2=O)c2ccccc21	0	-2	12*	0	-5	54
